Test results published in ChEMBL document CHEMBL4014347, “Targeting Mycolic Acid Transport by Indole-2-carboxamides for the Treatment of Mycobacterium abscessus Infections” (J Med Chem, 2017).
In brackets after ≈: the same amount, converted by molar mass. Activity calls are given as the source filed them. No cut-off for these calls is given here.

Key:
Vero = experiment: Cytotoxicity against African green monkey Vero cells; type: cell-based; settings: Chlorocebus sabaeus
[1] = system: Mycobacteroides abscessus; experiment: Antibacterial activity against CF patient derived Mycobacterium abscessus subsp. abscessus isolate 2524 rough variant after 3 to 5 days by two fold serial dilution method; type: functional
How it was run: (§1)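 Broth microdilution in cation-adjusted Mueller−Hinton broth per CLSI; inoculum 5 × 10^6 CFU/mL of exponential-phase bacteria; two-fold serial dilutions, solvent-only wells as control; 30 °C for 3−5 days; MIC read visually and confirmed by absorbance at 560 nm; triplicate on three independent occasions.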

[2] = system: Mycobacteroides abscessus; experiment: Antibacterial activity against CF patient derived Mycobacterium abscessus subsp. abscessus rough variant after 3 to 5 days by two fold serial dilution method; type: functional; how it was run: as §1
[3] = system: Mycobacteroides abscessus; experiment: Antibacterial activity against CF patient derived Mycobacterium abscessus subsp. abscessus isolate 3321 smooth variant after 3 to 5 days by two fold serial dilution method; type: functional; how it was run: as §1
[4] = system: Mycobacteroides abscessus; experiment: Antibacterial activity against CF patient derived Mycobacterium abscessus subsp. abscessus isolate 1298 smooth variant after 3 to 5 days by two fold serial dilution method; type: functional; how it was run: as §1
[5] = system: Mycobacteroides abscessus; experiment: Antibacterial activity against CF patient derived Mycobacterium abscessus subsp. abscessus smooth variant after 3 to 5 days by two fold serial dilution method; type: functional; how it was run: as §1
[6] = system: Mycobacteroides abscessus; experiment: Antibacterial activity against CF patient derived Mycobacterium abscessus subsp. massiliense isolate 210 rough variant after 3 to 5 days by two fold serial dilution method; type: functional; how it was run: as §1
[7] = system: Mycobacteroides abscessus; experiment: Antibacterial activity against Addison's disease patient derived Mycobacterium abscessus subsp. massiliense isolate CIP108297 smooth variant after 3 to 5 days by two fold serial dilution method; type: functional; how it was run: as §1
[8] = system: Mycobacteroides abscessus; experiment: Antibacterial activity against CF patient derived Mycobacterium abscessus subsp. massiliense isolate 140 smooth variant after 3 to 5 days by two fold serial dilution method; type: functional; how it was run: as §1
[9] = system: Mycobacteroides abscessus; experiment: Antibacterial activity against CF patient derived Mycobacterium abscessus subsp. massiliense isolate 122 smooth variant after 3 to 5 days by two fold serial dilution method; type: functional; how it was run: as §1
[10] = system: Mycobacteroides abscessus; experiment: Antibacterial activity against CF patient derived Mycobacterium abscessus subsp. massiliense isolate 120 smooth variant after 3 to 5 days by two fold serial dilution method; type: functional; how it was run: as §1
[11] = Antibacterial activity against CF patient derived Mycobacterium abscessus subsp. bolletii isolate 97 smooth variant after 3 to 5 days by two fold serial dilution method; type: functional; settings: Mycobacteroides abscessus; how it was run: as §1
[12] = Antibacterial activity against CF patient derived Mycobacterium abscessus subsp. bolletii isolate 114 smooth variant after 3 to 5 days by two fold serial dilution method; type: functional; settings: Mycobacteroides abscessus; how it was run: as §1
[13] = system: Mycobacteroides abscessus; experiment: Antibacterial activity against Mycobacterium abscessus CIP104536 smooth variant assessed as reduction in viable colony forming unit at […] after 4 days by time-kill assay; type: functional
[14] = system: Mycobacteroides abscessus; experiment: Antibacterial activity against Mycobacterium abscessus CIP104536 smooth variant infected in PMA activated THP-1 macrophages assessed as reduction in viable colony forming unit at 3 ug/ml measured upto 4 days post treatment; type: functional
How it was run: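 THP-1 cells in RPMI with 10% FBS, differentiated with 20 ng/mL PMA for 48 h at 37 °C; infected at MOI 1:2 for 2 h under 5% CO2; washed, 200 μg/mL amikacin for 1 h, washed; drug medium renewed daily; lysed in 1% Triton X100 at 0, 48, 96 h and plated for CFU; triplicates, two independent experiments.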

[15] = system: Mycobacteroides abscessus; experiment: Antibacterial activity against Mycobacterium abscessus CIP_OK4-10 harboring MAB_4508 g925c/A309P mutant after 3 to 5 days by two fold serial dilution method; type: functional; how it was run: as §1
[16] = system: Mycobacteroides abscessus; experiment: Antibacterial activity against Mycobacterium abscessus CIP_PIPD1 harboring MAB_4508 g925c/A309P mutant after 3 to 5 days by two fold serial dilution method; type: functional; how it was run: as §1
[17] = system: Mycobacteroides abscessus; experiment: Antibacterial activity against Mycobacterium abscessus CIP104536 smooth variant harboring pMV261 MAB_4508_A309P mutant at 0.5 to 1 ug/ml after 3 days; type: functional
How it was run: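 M. abscessus overexpressing wild-type or A309P MAB_4508 from pMV261 plated on 7H10 agar with 10% OADC containing drug; plates incubated at 30 °C for 3 days before growth inspection.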

[18] = Protein binding in rat plasma at 5 uM after 10 mins by LC-MS/MS analysis; type: ADME, cell-free; settings: read-out: PPB (converted)
How it was run: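 Ultracentrifugation method: 5 μM compound in mouse or rat plasma (from DMSO stock), 10 min at 37 °C; total concentration from incubated plasma, unbound from middle-layer supernatant after 200000g for 4.5 h; niflumic acid internal standard, acetonitrile, filtered, LC-MS/MS.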

[19] = system: Mycobacterium tuberculosis; experiment: Inhibition of C-terminal His-tagged Mycobacterium tuberculosis Ag85C expressed in Escherichia coli C41 (DE3) at 2.5 to 50 uM after 1 hr by resorufin butyrate-based fluorescence assay
How it was run: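 Purified Ag85C mycolyltransferase activity measured with the fluorescent probe resorufin butyrate; compounds tested at 2.5 to 50 μM.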

CYP1A2 = biological target: T1, CYP1A2 (Homo sapiens, UniProt P05177); experiment: Inhibition of CYP1A2 in human liver microsomes preincubated for 5 mins followed by NADPH addition at 10 uM measured after 10 mins by LC-MS/MS analysis relative to control; type: ADME
T1 sequence (P05177 whole entry): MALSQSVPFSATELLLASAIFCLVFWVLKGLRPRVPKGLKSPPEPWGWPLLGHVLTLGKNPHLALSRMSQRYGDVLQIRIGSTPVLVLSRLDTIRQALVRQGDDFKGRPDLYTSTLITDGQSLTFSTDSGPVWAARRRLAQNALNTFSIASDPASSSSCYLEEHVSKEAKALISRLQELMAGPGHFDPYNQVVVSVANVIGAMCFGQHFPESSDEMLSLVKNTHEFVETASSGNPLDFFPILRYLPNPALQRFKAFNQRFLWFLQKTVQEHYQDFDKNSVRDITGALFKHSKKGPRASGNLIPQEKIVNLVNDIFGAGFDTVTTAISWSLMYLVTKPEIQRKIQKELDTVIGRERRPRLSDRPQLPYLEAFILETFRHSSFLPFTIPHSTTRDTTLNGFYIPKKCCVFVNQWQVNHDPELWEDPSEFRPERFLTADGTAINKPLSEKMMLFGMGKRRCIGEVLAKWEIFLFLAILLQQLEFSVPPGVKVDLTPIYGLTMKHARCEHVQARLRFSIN

Liver = experiment: Intrinsic clearance in rat liver microsomes at 0.5 uM in presence of NADPH by LC-MS/MS analysis; type: ADME, microsome
How it was run: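 Compound (0.5 μM) incubated with mouse or rat liver microsomes plus NADPH regenerating system; aliquots every 3 min over 30 min analysed for parent by LC-MS/MS; monoexponential decay rate normalized to microsomal protein, expressed as mL/min/g liver.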

Salmonella typhimurium [20] = experiment: Mutagenicity in Salmonella typhimurium TA100 in presence of rat liver S9 fraction assessed as increase in revertant colonies at 0.24 to 500 ug/well after 72 hrs by Ames test relative to control; type: toxicity; settings: salmonella enterica subsp. enterica serovar typhimurium, s9, 72 h
How it was run: (§2)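 Reverse mutation at histidine locus in S. typhimurium TA98 (frameshift) and TA100 (base-pair substitution), with and without S9; 0.24−500 μg/well; 37 ± 2 °C for 72 h, triplicates; DMSO vehicle; sodium azide, 2-nitrofluorene, 2-aminoanthracene positive controls; positive if revertants rise ≥2-fold over negative control dose-dependently.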

Salmonella typhimurium [21] = experiment: Mutagenicity in Salmonella typhimurium TA98 assessed as increase in revertant colonies at 0.24 to 500 ug/well after 72 hrs by Ames test relative to control; type: toxicity; settings: salmonella enterica subsp. enterica serovar typhimurium; how it was run: as §2

## O=C(NC1CCCCCC1)c1cc2c(Cl)cc(Cl)cc2[nH]1
Vero
  IC50: 8 to 16 µg/mL (≈ 24.6 to 49.2 µM)
[1]
  MIC: 0.125 µg/mL (≈ 0.384 µM)
[2]
  MIC: 0.125 µg/mL (≈ 0.384 µM)
[3]
  MIC: 0.125 µg/mL (≈ 0.384 µM)
[4]
  MIC: 0.125 µg/mL (≈ 0.384 µM)
[5]
  MIC: 0.125 µg/mL (≈ 0.384 µM)
[6]
  MIC: 0.125 µg/mL (≈ 0.384 µM)
[7]
  MIC: 0.125 µg/mL (≈ 0.384 µM)
[8]
  MIC: 0.125 µg/mL (≈ 0.384 µM)
[9]
  MIC: 0.125 µg/mL (≈ 0.384 µM)
[10]
  MIC: 0.125 µg/mL (≈ 0.384 µM)
[11]
  MIC: 0.125 µg/mL (≈ 0.384 µM)
[12]
  MIC: 0.125 µg/mL (≈ 0.384 µM)
[13]
  Activity: Active
[14]
  Activity: Active
[15]
  MIC: 32 µg/mL (≈ 98.4 µM)
[16]
  MIC: 32 µg/mL (≈ 98.4 µM)
[17]
  Activity: inactive
[18]
  fraction unbound at 10 min, 5 µM: 0.008
[19]
  inhibition: inactive
CYP1A2
  inhibition at 10 min, 10 µM: 19%
Liver
  CLH: 6.3 mL/min/g
Salmonella typhimurium [20]
  fold change (FC): < 2
Salmonella typhimurium [21]
  fold change (FC): < 2
